# In ChEMBL document CHEMBL3853360, “Combined Interactions with I1-, I2-Imidazoline Binding Sites and α2-Adrenoceptors To Manage Opioid Addiction” (ACS Med Chem Lett, 2016):
# Key:
# Nischarin = Nischarin (Rattus norvegicus, UniProt Q4G017); assay: Displacement of [125I]-p-iodoclonidine from I1 receptor imidazoline binding site in Sprague-Dawley rat kidney cell membranes after 30 mins by liquid scintillation counting
# Procedure, shortened: (§1)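 Radioligand competition binding with pKi determined by displacement. I1 sites: [125I]-p-iodoclonidine on rat kidney membranes. I2 sites: [3H]-2-BFI on rat brain membranes. α2-ARs: [3H]-RX821002 on rat brain membranes.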
# [1] = Displacement of [3H]-2-BFI from I2 receptor imidazoline binding site in Sprague-Dawley rat brain membranes after 30 mins by liquid scintillation counting; assay type: cell membranes, Membrane; procedure, shortened: as §1
# [2] = Reduction in morphine dependence expression in CD1 mouse assessed as inhibition of naloxone-precipitated teeth chattering frequency at 5 mg/kg, ip administered acutely 15 mins prior to naloxone challenge relative to control; assay type: functional, organism-based
# [3] = Reduction in morphine dependence expression in CD1 mouse assessed as inhibition of naloxone-precipitated rearing frequency at 10 mg/kg, ip administered acutely 15 mins prior to naloxone challenge relative to control; assay type: functional, organism-based
# Mus musculus = assay: Reduction in morphine dependence acquisition in CD1 mouse assessed as inhibition of naloxone-precipitated teeth chattering frequency at 5 to 10 mg/kg, ip administered 15 mins prior to each morphine challenge relative to control; assay type: functional
# Procedure, shortened: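 Mice received i.p. test compound (5 or 10 mg/kg) 15 min before each of repeated morphine injections, with vehicle and morphine-only controls. Withdrawal was then precipitated with naloxone. Jumping frequency and somatic signs (rearing, forepaw tremor, teeth chattering; summed frequency) were scored and compared with the morphine group. Data are mean ± SEM of 6–10 animals.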
# [4] = Reduction in morphine dependence expression in CD1 mouse assessed as inhibition of naloxone-precipitated forepaw tremor frequency at 5 mg/kg, ip administered acutely 15 mins prior to naloxone challenge relative to control; assay type: functional, organism-based
# [5] = biological target: T1, Alpha-2A adrenergic receptor (Homo sapiens) (UniProt P08913); assay: Antagonist activity at human alpha2a-AR expressed in CHO cells assessed as inhibition of (-)-noradrenaline-induced acidification rate after 240 mins by cytosensor microphysiometric analysis; assay type: cell-based
# T1 sequence (whole entry): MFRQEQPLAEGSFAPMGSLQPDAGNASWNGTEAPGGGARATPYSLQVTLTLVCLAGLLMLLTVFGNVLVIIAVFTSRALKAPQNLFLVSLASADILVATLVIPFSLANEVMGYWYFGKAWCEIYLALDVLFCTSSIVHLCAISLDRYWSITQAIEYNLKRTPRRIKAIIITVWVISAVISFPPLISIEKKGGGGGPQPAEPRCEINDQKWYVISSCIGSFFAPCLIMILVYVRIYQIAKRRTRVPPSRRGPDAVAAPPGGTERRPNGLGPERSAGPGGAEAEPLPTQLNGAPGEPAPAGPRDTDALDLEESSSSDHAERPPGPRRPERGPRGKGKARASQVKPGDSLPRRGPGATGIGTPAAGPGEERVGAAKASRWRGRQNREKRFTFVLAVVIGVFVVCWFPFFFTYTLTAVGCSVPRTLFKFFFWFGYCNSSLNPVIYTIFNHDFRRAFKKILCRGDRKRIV
# Procedure, shortened: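 Functional assay in CHO cells stably expressing a single human α2-AR subtype (α2A, α2B or α2C), read on a Cytosensor microphysiometer. Outputs are pEC50, intrinsic activity and, for antagonism, pKb. Intrinsic activity is expressed as a fraction of the full agonist (−)-noradrenaline, set at 1. Values are mean ± SEM of 3–5 separate experiments.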
# [6] = biological target: T2, Adrenergic receptor alpha-2 (Rattus norvegicus, UniProt P22086+P19328+P22909); assay: Displacement of [3H]-RX 821002 from alpha2-AR in Sprague-Dawley rat brain membranes after 30 mins by liquid scintillation counting; assay type: cell membranes, Membrane; procedure, shortened: as §1
# T2 sequence (P22086 whole entry): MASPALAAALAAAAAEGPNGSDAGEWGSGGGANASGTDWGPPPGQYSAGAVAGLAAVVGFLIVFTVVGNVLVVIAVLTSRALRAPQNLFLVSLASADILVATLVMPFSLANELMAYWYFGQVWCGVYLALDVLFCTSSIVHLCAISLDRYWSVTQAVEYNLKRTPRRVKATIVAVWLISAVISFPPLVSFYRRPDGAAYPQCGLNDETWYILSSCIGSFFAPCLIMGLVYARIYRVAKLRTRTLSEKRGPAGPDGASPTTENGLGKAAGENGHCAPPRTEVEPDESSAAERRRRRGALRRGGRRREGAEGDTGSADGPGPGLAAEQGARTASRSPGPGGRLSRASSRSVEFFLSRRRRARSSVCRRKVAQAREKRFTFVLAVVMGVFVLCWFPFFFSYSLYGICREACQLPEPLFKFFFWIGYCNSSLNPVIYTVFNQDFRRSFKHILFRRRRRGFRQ
# T2 sequence (P19328 whole entry): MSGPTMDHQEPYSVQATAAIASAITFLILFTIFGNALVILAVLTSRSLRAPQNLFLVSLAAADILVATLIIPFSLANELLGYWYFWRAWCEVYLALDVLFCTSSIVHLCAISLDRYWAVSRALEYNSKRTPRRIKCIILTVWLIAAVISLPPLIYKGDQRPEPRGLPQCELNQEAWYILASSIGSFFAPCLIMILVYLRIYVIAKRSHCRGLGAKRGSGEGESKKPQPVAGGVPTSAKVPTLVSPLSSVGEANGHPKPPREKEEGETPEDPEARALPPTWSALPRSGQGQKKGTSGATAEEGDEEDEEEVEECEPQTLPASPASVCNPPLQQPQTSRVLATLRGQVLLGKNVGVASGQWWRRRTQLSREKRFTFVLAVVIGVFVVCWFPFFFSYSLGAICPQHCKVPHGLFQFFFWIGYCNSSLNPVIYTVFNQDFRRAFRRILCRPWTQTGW
# T2 sequence (P22909 whole entry): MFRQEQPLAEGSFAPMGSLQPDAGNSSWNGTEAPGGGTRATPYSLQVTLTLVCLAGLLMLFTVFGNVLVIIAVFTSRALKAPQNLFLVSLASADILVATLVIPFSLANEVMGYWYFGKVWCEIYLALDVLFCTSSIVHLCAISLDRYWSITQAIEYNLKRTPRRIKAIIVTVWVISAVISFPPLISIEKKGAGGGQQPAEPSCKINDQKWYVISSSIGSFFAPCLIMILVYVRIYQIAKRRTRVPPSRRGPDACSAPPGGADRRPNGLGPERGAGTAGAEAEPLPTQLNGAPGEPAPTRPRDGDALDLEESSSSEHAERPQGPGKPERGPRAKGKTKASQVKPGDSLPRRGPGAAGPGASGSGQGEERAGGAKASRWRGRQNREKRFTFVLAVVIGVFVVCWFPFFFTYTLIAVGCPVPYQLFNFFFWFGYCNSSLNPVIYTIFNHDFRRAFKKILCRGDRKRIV
# Chain of Nischarin (Q4G017 whole entry): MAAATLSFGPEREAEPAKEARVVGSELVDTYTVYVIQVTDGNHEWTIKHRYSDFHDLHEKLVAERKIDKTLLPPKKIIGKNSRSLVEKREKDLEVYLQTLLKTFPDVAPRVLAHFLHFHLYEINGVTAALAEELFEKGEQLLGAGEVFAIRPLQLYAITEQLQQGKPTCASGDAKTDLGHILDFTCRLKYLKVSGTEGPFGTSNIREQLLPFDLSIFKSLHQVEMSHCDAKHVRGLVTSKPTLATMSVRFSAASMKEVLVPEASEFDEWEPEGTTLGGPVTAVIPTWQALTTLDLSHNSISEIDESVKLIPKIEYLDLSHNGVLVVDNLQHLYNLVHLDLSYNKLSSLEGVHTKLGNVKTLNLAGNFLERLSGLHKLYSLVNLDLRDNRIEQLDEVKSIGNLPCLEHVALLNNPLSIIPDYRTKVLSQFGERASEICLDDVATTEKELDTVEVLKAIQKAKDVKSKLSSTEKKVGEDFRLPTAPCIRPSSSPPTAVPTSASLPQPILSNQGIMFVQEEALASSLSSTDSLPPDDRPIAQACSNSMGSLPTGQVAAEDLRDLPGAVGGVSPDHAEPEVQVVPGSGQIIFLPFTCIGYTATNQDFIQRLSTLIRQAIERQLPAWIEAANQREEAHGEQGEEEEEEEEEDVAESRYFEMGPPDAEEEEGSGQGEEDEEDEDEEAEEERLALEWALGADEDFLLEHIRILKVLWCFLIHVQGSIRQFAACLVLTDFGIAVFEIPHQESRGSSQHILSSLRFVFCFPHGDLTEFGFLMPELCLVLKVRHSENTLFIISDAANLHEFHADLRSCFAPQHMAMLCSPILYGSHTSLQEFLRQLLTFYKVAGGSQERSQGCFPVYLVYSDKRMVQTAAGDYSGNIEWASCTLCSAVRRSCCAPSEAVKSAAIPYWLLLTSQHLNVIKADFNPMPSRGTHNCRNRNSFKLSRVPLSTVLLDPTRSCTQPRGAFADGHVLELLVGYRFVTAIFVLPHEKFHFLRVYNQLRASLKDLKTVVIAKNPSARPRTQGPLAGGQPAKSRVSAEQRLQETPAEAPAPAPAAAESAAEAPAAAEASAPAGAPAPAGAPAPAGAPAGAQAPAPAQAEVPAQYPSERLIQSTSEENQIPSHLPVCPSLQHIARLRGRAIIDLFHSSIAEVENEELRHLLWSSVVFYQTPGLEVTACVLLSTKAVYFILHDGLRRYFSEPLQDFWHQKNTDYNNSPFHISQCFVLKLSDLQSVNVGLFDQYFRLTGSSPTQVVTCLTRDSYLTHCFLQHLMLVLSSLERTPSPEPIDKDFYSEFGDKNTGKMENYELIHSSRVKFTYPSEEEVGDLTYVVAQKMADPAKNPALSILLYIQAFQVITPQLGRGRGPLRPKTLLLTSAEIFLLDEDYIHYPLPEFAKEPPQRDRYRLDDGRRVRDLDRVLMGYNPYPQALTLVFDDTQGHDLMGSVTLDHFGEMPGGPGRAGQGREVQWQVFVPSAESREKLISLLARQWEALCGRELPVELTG
compound,measurement,setting,value
Cc1ccccc1NCC1=NCCN1,Ki,Nischarin,2 nM
same,pKi,[1],8.06
same,inhibition,[2],86%
same,inhibition,[3],93%
same,inhibition (INH),Mus musculus,80%
same,inhibition,[4],86%
same,pKb,[5],7.58
same,pKi,[6],7.73
